# Active and inactive are the calls of the source. The calls are words filed in the database; no cut-off is given here.
# Experiments:
# Type in all cases: cell-based
# [1] = target: Toll-like receptor 1/2 (Homo sapiens) (UniProt O60603+Q15399); assay: Inhibition of human TLR1/2 expressed in HEK-Blue cells assessed as inhibition of Pam3CSK4-induced NF-kappaB activation at 20 uM measured after 24 hrs by quanti-blue based SEAP reporter gene assay
# Procedure, shortened: (§1)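 HEK-Blue SEAP format: 4 × 10⁴ cells/well in DMEM with ligand plus compound, 24 h at 37 °C. Supernatant mixed with QUANTI-Blue up to 1 h, then A620 read. Ligands: Pam3CSK4 100 ng/mL (TLR1/2), Pam2CSK4 100 ng/mL (TLR2/6), poly(I:C) 5 µg/mL (TLR3), LPS 20 ng/mL (TLR4), flagellin 50 ng/mL (TLR5), R848 1 µg/mL (TLR7), R848 2 µg/mL (TLR8), ODN2006 0.5 µM (TLR9). Mean ± s.d.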
# [2] = target: Toll-like receptor 3 (Homo sapiens) (UniProt O15455); assay: Inhibition of human TLR3 expressed in HEK-Blue cells assessed as inhibition of poly(I/C)-induced NF-kappaB activation at 20 uM measured after 24 hrs by quanti-blue based SEAP reporter gene assay; procedure, shortened: as §1
# [3] = target: T1, Toll-like receptor 9 (Homo sapiens) (UniProt Q9NR96); assay: Inhibition of human TLR9 expressed in HEK-Blue cells assessed as inhibition of ODN2006-induced NF-kappaB activation at 20 uM measured after 24 hrs by quanti-blue based SEAP reporter gene assay; procedure, shortened: as §1
# T1 sequence (whole entry): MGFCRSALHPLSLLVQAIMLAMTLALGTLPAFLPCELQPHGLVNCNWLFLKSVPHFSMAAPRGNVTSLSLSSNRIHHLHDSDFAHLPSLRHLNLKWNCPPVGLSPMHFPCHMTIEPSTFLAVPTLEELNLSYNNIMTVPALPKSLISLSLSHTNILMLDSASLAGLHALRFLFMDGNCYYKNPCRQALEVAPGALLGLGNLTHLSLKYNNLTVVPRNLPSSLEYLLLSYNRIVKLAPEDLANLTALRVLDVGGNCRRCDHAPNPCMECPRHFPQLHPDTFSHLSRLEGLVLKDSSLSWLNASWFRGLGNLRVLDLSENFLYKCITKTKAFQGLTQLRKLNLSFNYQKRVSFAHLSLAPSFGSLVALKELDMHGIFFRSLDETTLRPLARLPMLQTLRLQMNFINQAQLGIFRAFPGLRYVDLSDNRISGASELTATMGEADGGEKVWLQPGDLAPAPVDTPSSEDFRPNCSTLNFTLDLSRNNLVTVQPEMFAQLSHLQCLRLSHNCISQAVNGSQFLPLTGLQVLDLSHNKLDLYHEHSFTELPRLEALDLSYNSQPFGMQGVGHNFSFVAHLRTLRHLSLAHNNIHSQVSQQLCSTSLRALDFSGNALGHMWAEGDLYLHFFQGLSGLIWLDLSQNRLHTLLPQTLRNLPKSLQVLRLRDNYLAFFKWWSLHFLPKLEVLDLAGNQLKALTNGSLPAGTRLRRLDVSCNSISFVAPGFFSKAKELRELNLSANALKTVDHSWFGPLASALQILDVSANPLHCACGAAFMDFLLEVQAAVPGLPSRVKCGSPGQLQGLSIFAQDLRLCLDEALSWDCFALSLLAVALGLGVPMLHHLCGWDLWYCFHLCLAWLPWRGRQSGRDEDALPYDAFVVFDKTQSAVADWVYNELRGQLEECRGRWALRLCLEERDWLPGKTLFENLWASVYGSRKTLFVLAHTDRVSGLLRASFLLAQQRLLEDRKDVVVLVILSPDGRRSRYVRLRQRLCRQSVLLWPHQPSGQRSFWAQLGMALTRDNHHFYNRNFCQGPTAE
# [4] = target: T2, Toll-like receptor 8 (Homo sapiens) (UniProt Q9NR97); assay: Inhibition of TLR8 in human monocytes assessed as reduction in R848-induced IL6 production measured after 24 hrs by ELISA
# T2 sequence (whole entry): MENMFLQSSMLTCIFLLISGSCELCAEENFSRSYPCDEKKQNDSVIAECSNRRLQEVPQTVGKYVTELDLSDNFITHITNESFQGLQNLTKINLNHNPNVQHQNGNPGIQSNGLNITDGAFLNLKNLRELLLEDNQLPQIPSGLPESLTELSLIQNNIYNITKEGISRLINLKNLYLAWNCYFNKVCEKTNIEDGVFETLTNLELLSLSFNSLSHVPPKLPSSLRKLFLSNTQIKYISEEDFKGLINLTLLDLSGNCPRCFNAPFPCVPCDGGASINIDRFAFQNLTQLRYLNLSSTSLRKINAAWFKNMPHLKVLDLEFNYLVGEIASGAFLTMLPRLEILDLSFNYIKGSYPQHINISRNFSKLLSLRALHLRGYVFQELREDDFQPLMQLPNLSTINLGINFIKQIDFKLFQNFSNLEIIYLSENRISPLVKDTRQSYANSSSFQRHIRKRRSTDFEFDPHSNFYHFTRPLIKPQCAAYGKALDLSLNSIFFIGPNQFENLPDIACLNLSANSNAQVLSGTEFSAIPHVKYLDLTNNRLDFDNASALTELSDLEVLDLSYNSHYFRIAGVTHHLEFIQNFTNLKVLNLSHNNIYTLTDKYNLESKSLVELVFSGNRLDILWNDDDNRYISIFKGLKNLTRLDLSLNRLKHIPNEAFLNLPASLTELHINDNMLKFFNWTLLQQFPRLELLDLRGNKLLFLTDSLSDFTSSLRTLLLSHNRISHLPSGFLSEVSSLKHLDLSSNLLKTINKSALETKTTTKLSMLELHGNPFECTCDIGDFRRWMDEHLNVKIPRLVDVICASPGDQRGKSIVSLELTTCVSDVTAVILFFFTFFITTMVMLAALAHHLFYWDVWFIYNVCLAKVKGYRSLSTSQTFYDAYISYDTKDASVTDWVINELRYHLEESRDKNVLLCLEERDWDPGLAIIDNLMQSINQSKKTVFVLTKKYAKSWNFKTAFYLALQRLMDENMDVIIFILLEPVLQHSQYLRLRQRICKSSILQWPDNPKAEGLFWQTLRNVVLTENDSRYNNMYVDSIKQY
# Procedure, shortened: (§2)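 Human monocyte cell lines in RPMI 1640 with 10% FBS and 0.05 mM 2-mercaptoethanol, 1 × 10⁶/well, 24 h. After PBS washes, fresh RPMI added with R848 1 µg/mL and varying compound concentrations for 24 h. Supernatant TNF-α, IL-6 and IL-1β measured by ELISA.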
# [5] = target: T2, Toll-like receptor 8 (Homo sapiens); assay: Inhibition of TLR8 in human monocytes assessed as reduction in R848-induced phosphorylated IRAK4 expression measured after 2 hrs by Western blot analysis
# Procedure, shortened: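 Monocyte cell lines, 2 × 10⁶/well, differentiated with PMA 100 ng/mL for 24 h. After washes, cells in unsupplemented RPMI received R848 1 µg/mL with varying compound concentrations for 2 h. Nuclear/cytoplasmic fractions extracted and resolved on 10% SDS-PAGE. Blots probed for p65, TRAF3 and p-IRAK4 (1:1000); lamin A/C (nuclear) and β-actin (cytoplasmic) as loading controls.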
# [6] = target: T2, Toll-like receptor 8 (Homo sapiens); assay: Inhibition of TLR8 in human monocytes assessed as reduction in R848-induced TNFalpha production measured after 24 hrs by ELISA; procedure, shortened: as §2
# Chain of Toll-like receptor 3 (Homo sapiens) (O15455 whole entry): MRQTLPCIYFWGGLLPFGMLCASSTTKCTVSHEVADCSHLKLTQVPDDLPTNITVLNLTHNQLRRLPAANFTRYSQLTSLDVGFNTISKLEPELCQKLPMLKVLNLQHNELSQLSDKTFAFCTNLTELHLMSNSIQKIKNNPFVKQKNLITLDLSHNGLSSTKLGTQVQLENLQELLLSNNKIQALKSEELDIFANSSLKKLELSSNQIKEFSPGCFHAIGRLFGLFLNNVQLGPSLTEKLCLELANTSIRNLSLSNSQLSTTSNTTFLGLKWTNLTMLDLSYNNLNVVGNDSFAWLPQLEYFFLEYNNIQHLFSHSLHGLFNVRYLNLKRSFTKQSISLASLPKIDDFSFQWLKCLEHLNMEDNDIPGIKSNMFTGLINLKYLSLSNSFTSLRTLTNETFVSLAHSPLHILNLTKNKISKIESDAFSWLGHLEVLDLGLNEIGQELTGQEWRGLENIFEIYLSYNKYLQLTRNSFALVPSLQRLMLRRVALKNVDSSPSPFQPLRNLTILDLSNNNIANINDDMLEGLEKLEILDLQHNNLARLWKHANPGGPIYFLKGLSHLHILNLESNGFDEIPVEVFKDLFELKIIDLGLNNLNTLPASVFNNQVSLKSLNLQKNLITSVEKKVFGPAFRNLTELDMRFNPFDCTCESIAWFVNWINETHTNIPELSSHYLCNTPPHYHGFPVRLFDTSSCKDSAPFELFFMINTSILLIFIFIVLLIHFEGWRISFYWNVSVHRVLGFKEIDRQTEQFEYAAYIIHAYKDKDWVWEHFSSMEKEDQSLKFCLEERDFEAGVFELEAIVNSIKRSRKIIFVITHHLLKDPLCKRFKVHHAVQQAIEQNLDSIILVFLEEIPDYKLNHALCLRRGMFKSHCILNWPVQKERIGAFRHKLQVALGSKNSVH
smiles,measurement,setting,value
CSc1nnc(CCCO)n1-c1cc(C)c(C)c(C)c1,inhibition,[1],inactive
same,inhibition,[2],inactive
same,inhibition,[3],inactive
same,inhibition,[4],Dose-dependent effect
same,inhibition,[5],Dose-dependent effect
same,inhibition,[6],Dose-dependent effect

# Source: ChEMBL document CHEMBL4354873, “Rationally Designed Small-Molecule Inhibitors Targeting an Unconventional Pocket on the TLR8 Protein-Protein Interface” (J Med Chem, 2020)
